This is an account of results in ChEMBL document CHEMBL1153229, “The first synthetic agonists of FFA2: Discovery and SAR of phenylacetamides as allosteric modulators” (Bioorg Med Chem Lett, 2010).

In data set [1] the target is T1, Free fatty acid receptor 2 (Homo sapiens, UniProt O15552).
T1 sequence (O15552 whole entry): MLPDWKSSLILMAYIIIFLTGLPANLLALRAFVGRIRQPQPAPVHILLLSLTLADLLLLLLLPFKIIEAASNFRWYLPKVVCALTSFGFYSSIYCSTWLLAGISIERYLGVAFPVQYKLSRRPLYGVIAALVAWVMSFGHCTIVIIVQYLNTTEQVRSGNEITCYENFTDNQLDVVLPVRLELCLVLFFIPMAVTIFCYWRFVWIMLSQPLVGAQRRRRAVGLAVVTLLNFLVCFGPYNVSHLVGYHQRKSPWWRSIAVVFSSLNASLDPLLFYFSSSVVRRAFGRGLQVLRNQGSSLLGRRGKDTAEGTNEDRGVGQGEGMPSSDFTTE
The data set can be described thus: Agonist activity at human FFA2 receptor expressed in CHO cells assessed as inhibition of forskolin-induced cAMP production. The format is functional, cell-based. The method in brief: (§1)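 Suspended cells, 10,000 per well, in Hank's balanced salt solution with 25 mM HEPES and 0.01% (w/v) BSA. Stimulated with forskolin (5 μM final) plus serially diluted test ligands, room temperature for 30 min. Antibody and lysis reagents then added, followed by overnight dark incubation with detection solution. Luminescence read (RLU). Efficacy expressed relative to acetate. Means of four experiments.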

The subject of data set [2] is Rattus norvegicus. The data set can be described thus: Clearance in Sprague-Dawley rat at 0.5 mg/kg, iv. In kind it is ADME, organism-based. Further details: dose 0.5 mg/kg, route intravenous. The note with it: in vivo. The method, boiled down: (§2)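 Male Sprague-Dawley rats dosed 0.5 mg/kg iv.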
Data set [3] has as its system Rattus norvegicus. The data set can be described thus: AUC in Sprague-Dawley rat at 0.5 mg/kg, iv. In kind it is ADME, organism-based, Plasma. Also on record: dose 0.5 mg/kg, route intravenous. The note with it: in vivo. The method, boiled down: as §2
Data set [4] is described as follows: Mean residence time in Sprague-Dawley rat at 0.5 mg/kg, iv. The format is ADME, organism-based. The note with it: in vivo. Also on record: dose 0.5 mg/kg, route intravenous. The method, boiled down: as §2
Data set [5] is described as follows: Volume of distribution at steady state in Sprague-Dawley rat at 0.5 mg/kg, iv. In kind it is ADME, organism-based. Also on record: dose 0.5 mg/kg, route intravenous. To be noted: in vivo, read-out: Vdss. The method, boiled down:
as §2

A short description of data set [6]: Cmax in mouse at 5 mg/kg, po. The format is ADME, organism-based. Further details: dose 5 mg/kg, route oral. To be noted: in vivo.
Data set [7] is described as follows: AUC in mouse at 5 mg/kg, po. To be noted: plasma. The format is ADME, organism-based. Also on record: dose 5 mg/kg, route oral.
A short description of data set [8]: Mean residence time in mouse at 5 mg/kg, po. In kind it is ADME, organism-based. Also on record: dose 5 mg/kg, route oral. The note with it: in vivo.
The nature of data set [9]: Tmax in mouse at 5 mg/kg, po. In kind it is ADME, organism-based. Also on record: dose 5 mg/kg, route oral. The note with it: in vivo.
Data set [10] concerns the target T2, Free fatty acid receptor 2 (Homo sapiens) (UniProt O15552).
T2 sequence (whole entry): T1 sequence (O15552 whole entry)
The data set can be described thus: Agonist activity at human FFA2 receptor expressed in CHO cells assessed as inhibition of forskolin-induced cAMP production relative to acetate. In kind it is functional, cell-based. The method, boiled down:
as §1

In data set [11] the target is T3, Free fatty acid receptor 2 (Mus musculus) (UniProt Q8VCK6).
T3 sequence (whole entry): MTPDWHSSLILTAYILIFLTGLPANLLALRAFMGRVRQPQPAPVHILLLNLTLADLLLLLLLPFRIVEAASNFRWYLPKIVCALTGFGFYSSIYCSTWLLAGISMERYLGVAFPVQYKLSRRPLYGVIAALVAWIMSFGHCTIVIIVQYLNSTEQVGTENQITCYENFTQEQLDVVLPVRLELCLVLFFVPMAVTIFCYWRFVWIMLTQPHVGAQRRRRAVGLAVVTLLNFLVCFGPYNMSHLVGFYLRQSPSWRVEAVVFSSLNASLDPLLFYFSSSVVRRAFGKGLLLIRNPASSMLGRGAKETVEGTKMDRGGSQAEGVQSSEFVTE
As to the kind of experiment: Agonist activity at mouse FFA2 receptor expressed in CHO cells assessed as inhibition of forskolin-induced cAMP production. The format is functional, cell-based. The method in brief:
as §1

The next data set deals with 3T3-L1. As to the kind of experiment: Inhibition of lipolysis in mouse 3T3L1 cells. The format is functional, cell-based. The method in brief: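 Lipolysis measured in 3T3L1 adipocytes across a concentration range of test compound. Sensitivity to pertussis toxin treatment also examined. Means of three experiments.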
A short description of data set [12]: Metabolic stability in rat liver microsomes assessed as compound remaining after 30 mins. The note with it: read-out: Stability. The format is ADME, Microsome. The method in brief: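 Incubated with rat liver microsomes; percent parent remaining at 30 min.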
A general note: Liver microsomes are a subcellular fraction often used to study metabolism.

As usually defined, the IC50 is the concentration that inhibits the measured activity by half. A word on the AUC: it is concentration integrated over time. Low readings indicate less exposure, high ones more exposure. For orientation: MRT means the average time that molecules of a dose stay in the body. As a reminder, the Cmax is the highest concentration seen after dosing. Usually Tmax stands for the time at which the peak concentration occurs. Consider `CC(C)(C)[C@H](C(=O)Nc1ncc(Cl)s1)c1ccc(Cl)cc1`, for which, in data set [1], the IC50 turned out to be 1000 nM. The compound further had a CL in the data set on Rattus norvegicus [2] of 8 mL/min/kg. For the same compound, the exposure (AUC) was 1.03 µg·h/mL in the data set with Rattus norvegicus [3] and 4550 µg·h/mL in [7]. The figures for the MRT in data set [4] and in [8] were 9 h and 7.6 h, respectively. Also, the Vd in [5] was 4.4 L/kg. The compound further showed a Cmax in [6] of 569 ng/mL. Moreover, in data set [9], the Tmax was determined as 2 h. For the same compound, in [10], the Efficacy worked out at 97%.
Take `Cc1cnc(NC(=O)[C@H](c2ccc(Cl)cc2)C(C)C)s1`: the IC50 in data set [1] was 800 nM. Further, the Efficacy in [10] was 99%. In addition, in data set [11], the Activity was 1.4 µM. Moreover, in the data set with 3T3-L1, the inhibition entry was “Dose-dependent effect”.
As to `CC(C)[C@H](C(=O)Nc1nccs1)c1ccc(Cl)cc1`, the IC50 in [1] turned out to be 700 nM. Moreover, the CL with Rattus norvegicus [2] was 107 mL/min/kg. Besides, the results for the exposure (AUC) (in the data set on Rattus norvegicus [3]; in data set [7]) were 0.079 µg·h/mL and 10 µg·h/mL, respectively. Further, the remaining at 0.5 h in data set [12] was 2%. Besides, the MRT came to 1.1 h in data set [4] and 1.8 h in data set [8]. Moreover, the Vd in [5] worked out at 7 L/kg. The peak level in [6] (Cmax) was 5 ng/mL. Also, in [9], the Tmax came out at 1 h. The Efficacy in data set [10] was 100%. Moreover, the Activity in data set [11] was determined as 1 µM. The inhibition entry in the data set on 3T3-L1 was “Dose-dependent effect”.
As to `CC(C)[C@H](C(=O)Nc1ncc(Cl)s1)c1ccc(Cl)cc1`, in [1], the IC50 turned out to be 700 nM. Also, the CL in the data set on Rattus norvegicus [2] is 33 mL/min/kg. The AUC with Rattus norvegicus [3] was 0.249 µg·h/mL. This compound also came in with a mean residence time MRT in [4] of 4.2 h. In addition, the Vd in [5] is 8.3 L/kg. Further, the Efficacy in [10] worked out at 100%.
Regarding `CC(C)(C)[C@H](C(=O)Nc1ncc(-c2ccccc2)s1)c1ccc(Cl)cc1`, the IC50 in [1] came out at 700 nM. The compound also gave a CL in the data set with Rattus norvegicus [2] of 5.33 mL/min/kg. The AUC with Rattus norvegicus [3] turned out to be 1.67 µg·h/mL; in data set [7], 18600 µg·h/mL. In addition, the values for the MRT in data set [4] and in [8] were 9.1 h and 9.2 h, respectively. Besides, the Vd in data set [5] stood at 2.7 L/kg. Further, in data set [6], the peak level (Cmax) was 1870 ng/mL. In addition, in [9], the Tmax was found to be 2 h. Moreover, in data set [10], the Efficacy came out at 111%.
With `CC(C)C[C@H](C(=O)Nc1nccs1)c1ccc(Cl)cc1`, the IC50 in [1] was 600 nM. Moreover, the Efficacy in [10] was 68%.
Consider `CC(C)(C)[C@H](C(=O)Nc1ncc(C(O)(C(F)(F)F)C(F)(F)F)s1)c1ccc(Cl)cc1`, for which the IC50 in data set [1] was found to be 1200 nM. The Efficacy in data set [10] was 113%.
Turning to `CC(C)C(C(=O)Nc1cnccn1)c1ccc(Cl)cc1` (racemic), the IC50 in [1] turned out to be 5700 nM. For the same compound, in [10], the Efficacy was 115%.
On to `CC(C)[C@H](C(=O)Nc1ccncc1)c1ccc(Cl)cc1`, for which the IC50 in data set [1] came out at 56000 nM. For the same compound, the Efficacy in data set [10] was determined as 40%.
Regarding `CC(=O)O` [ACETIC ACID], the IC50 in data set [1] amounted to 120000 nM. Further, the Efficacy in data set [10] stood at 100%.
Taken in the same sequence, the figures for `CC(C)[C@H](C(=O)Nc1ncc(C(F)(F)F)s1)c1ccc(Cl)cc1` were 1500 nM and 95%.
In the case of `CC(C)[C@H](C(=O)Nc1cnns1)c1ccc(Cl)cc1`, the IC50 in [1] is 57000 nM. In addition, the Efficacy in data set [10] was found to be 48%.
`CC(C)[C@H](C(=O)Nc1ccccc1)c1ccc(Cl)cc1`: the IC50 in data set [1] was > 100000 nM. The Efficacy in [10] is < 30%.
With `CC(C)(C(=O)Nc1ncc(F)s1)c1ccc(Cl)cc1`, the IC50 in [1] was 50000 nM. Moreover, the Efficacy in data set [10] came to 57%.
As for `CC(C)[C@H](C(=O)Nc1ccc(F)cn1)c1ccc(Cl)cc1`, the IC50 in [1] stood at 1300 nM. Besides, the Efficacy in [10] stood at 93%.
`CC(C)[C@H](C(=O)Nc1nc2cc(Cl)ccc2o1)c1ccc(Cl)cc1`: the 50% inhibitory concentration (IC50) in [1] was determined as 4300 nM. In data set [10], the Efficacy turned out to be 88%.
For `C[C@H](C(=O)Nc1nccs1)c1ccc(Cl)cc1` the same measures were 46000 nM and 83%.
